Assay results from ChEMBL document CHEMBL1122319, “Substituted (2-phenoxyphenyl)acetic acids with antiinflammatory activity. 1” (J Med Chem, 1983).

Key:
Assay type in all cases: functional
[1] = system: Rattus norvegicus; assay: Reduction in paw swelling at 100 mg/kg po dose in rat using adjuvant arthritis test; value is +8 indicates exacerbation of paw swelling.
[2] = system: Rattus norvegicus; assay: Reduction in paw swelling at 100 mg/kg po dose in rat using adjuvant arthritis test; value is +10 indicates exacerbation of paw swelling.
[3] = system: Rattus norvegicus; assay: Reduction in paw swelling at 100 mg/kg po dose in rat using adjuvant arthritis test; value is +13 indicates exacerbation of paw swelling.
[4] = system: Rattus norvegicus; assay: Reduction in paw swelling at 100 mg/kg po dose in rat using adjuvant arthritis test; value is +20 indicates exacerbation of paw swelling.
[5] = system: Rattus norvegicus; assay: Reduction in paw swelling at 100 mg/kg po dose in rat using adjuvant arthritis test; value is +6 indicates exacerbation of paw swelling.
[6] = system: Rattus norvegicus; assay: Reduction in paw swelling at 100 mg/kg po dose in rat using adjuvant arthritis test; value is +14 indicates exacerbation of paw swelling.
[7] = system: Rattus norvegicus; assay: Reduction in paw swelling at 100 mg/kg po dose in rat using adjuvant arthritis test.
[8] = organism: Rattus norvegicus; assay: Minimum ulcerogenic dose(MUD) of the compound;Value ranges from (400-800)
[9] = organism: Rattus norvegicus; assay: (§1) Potency relative to [2-(2,4-Dichloro-phenoxy)-phenyl]-acetic acid in rat adjuvant arthritis test
[10] = system: Rattus norvegicus; assay: Reduction in paw swelling at 100 mg/kg po dose in rat using adjuvant arthritis test; value is +9 indicates exacerbation of paw swelling.
[11] = organism: Rattus norvegicus; assay: Minimum ulcerogenic dose(MUD) of the compound.
[12] = system: Rattus norvegicus; assay: Reduction in paw swelling at 100 mg/kg po dose in rat using adjuvant arthritis test; value is +1 indicates exacerbation of paw swelling.
[13] = system: Rattus norvegicus; assay: Reduction in paw swelling at 100 mg/kg po dose in rat using adjuvant arthritis test; value is +3 indicates exacerbation of paw swelling.
[14] = system: Rattus norvegicus; assay: Reduction in paw swelling at 100 mg/kg po dose in rat using adjuvant arthritis test; value is +2 indicates exacerbation of paw swelling.
[15] = system: Rattus norvegicus; assay: Reduction in paw swelling at 100 mg/kg po dose in rat using adjuvant arthritis test; value is +23 indicates exacerbation of paw swelling.
[16] = organism: Rattus norvegicus; assay: as §1; remark: listed apart in the source
Summary of the method: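 Established (therapeutic) adjuvant arthritis test in rats: the drug was given after arthritis had fully developed. Relative potency against the reference standard was derived from a three-dose-level assay based on paw volume changes.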

[17] = system: Rattus norvegicus; assay: Reduction in paw swelling at 100 mg/kg po dose in rat using adjuvant arthritis test; value is +4 indicates exacerbation of paw swelling.
[18] = system: Rattus norvegicus; assay: Reduction in paw swelling at 100 mg/kg po dose in rat using adjuvant arthritis test; value is +7 indicates exacerbation of paw swelling.
[19] = system: Rattus norvegicus; assay: Reduction in paw swelling at 100 mg/kg po dose in rat using adjuvant arthritis test; value is +12 indicates exacerbation of paw swelling.
[20] = system: Rattus norvegicus; assay: Reduction in paw swelling at 100 mg/kg po dose in rat using adjuvant arthritis test; value is +5 indicates exacerbation of paw swelling.

| Compound | Reduction [7] | Relative potency [9] | also measured |
| --- | --- | --- | --- |
| CCCCc1ccc(Oc2ccc(C)cc2Cl)c(CC(=O)O)c1 |  |  | Reduction [1]: 8 |
| Cc1ccc(Oc2cc(C(F)(F)F)cc(C(F)(F)F)c2)c(CC(=O)O)c1 |  |  | Reduction [2]: 10 |
| CCc1ccc(Oc2ccc(C)cc2Cl)c(CC(=O)O)c1 |  |  | Reduction [3]: 13 |
| Cc1ccc(Oc2cc(O)ccc2CC(=O)O)c(Cl)c1 |  |  | Reduction [4]: 20 |
| COc1ccc(Oc2ccc(C)cc2Cl)c(CC(=O)O)c1 |  |  | Reduction [5]: 6 |
| Cc1ccc(Oc2cc(C)c(C)cc2CC(=O)O)c(Cl)c1 |  |  | Reduction [6]: 14 |
| CCC(C)c1ccc(Oc2ccc(C)cc2CC(=O)O)c(Cl)c1 (stereo not drawn) | 42 | 3 | MUD [8]: 800 mg/kg |
| COc1cccc(Oc2ccc(C)cc2CC(=O)O)c1 |  |  | Reduction [2]: 10 |
| Cc1ccc(Oc2cccc(O)c2CC(=O)O)c(Cl)c1 |  |  | Reduction [10]: 9 |
| Cc1ccc(Oc2ccc(C(C)(C)C)cc2Cl)c(CC(=O)O)c1 | 34 | 1.6 | MUD [11]: >500 mg/kg |
| Cc1ccc(Oc2cc(C)c(C)cc2Cl)c(CC(=O)O)c1 | 46 | 0.4 |  |
| Cc1ccc(Oc2ccc(Cl)cc2Cl)c(CC(=O)O)c1 | 29 | 0.8 |  |
| Cc1ccc(Oc2cc(C)ccc2CC(=O)O)c(Cl)c1 |  |  | Reduction [12]: 1 |
| CCCCc1ccc(Oc2ccc(C)cc2CC(=O)O)c(Cl)c1 | 25 | 0.9 |  |
| Cc1cc(Oc2ccc(Cl)cc2CC(=O)O)c(Cl)c(C)c1Cl | 41 | 1 |  |
| Cc1ccc(Oc2cccc(O)c2)c(CC(=O)O)c1 |  |  | Reduction [13]: 3 |
| CCc1ccc(Oc2ccc(C)cc2CC(=O)O)c(Cl)c1 | 40 | 1.1 | MUD [11]: >800 mg/kg |
| O=C(O)Cc1cc(Cl)ccc1Oc1ccc(Cl)cc1Cl | 37 | 1 |  |
| Cc1ccc(Oc2cc(C)c(Cl)cc2CC(=O)O)c(Cl)c1 |  |  | Reduction [6]: 14 |
| Cc1ccc(Oc2ccc(C3CCCCC3)cc2Cl)c(CC(=O)O)c1 |  |  | Reduction [14]: 2 |

| Compound | Reduction [7] | Relative potency [9] | also measured |
| --- | --- | --- | --- |
| Cc1ccc(Oc2c(Cl)cccc2CC(=O)O)c(Cl)c1 |  |  | Reduction [15]: 23 |
| O=C(O)Cc1ccccc1Oc1ccc(Cl)cc1Cl [FENCLOFENAC] | 36 | 1 | MUD [8]: 800 mg/kg |
| O=C(Cc1ccccc1Oc1ccc(Cl)cc1Cl)NO | 28% |  | Relative potency [16]: 1 |
| O=C(O)C(=O)c1ccccc1Oc1ccc(Cl)cc1Cl | 23 | 0.3 |  |
| Nc1cc(Cl)ccc1Oc1ccccc1CC(=O)O |  |  | Reduction [17]: 4 |
| O=C(O)Cc1cc(Cl)ccc1Oc1cc(Cl)ccc1Cl | 40 | 1 |  |
| OCCc1ccccc1Oc1ccc(Cl)cc1Cl | 32 | 0.7 |  |
| Cc1ccc(Oc2cc(Cl)c(C)cc2CC(=O)O)c(Cl)c1 |  |  | Reduction [18]: 7 |
| CCCCCCCCCCCCc1ccc(Oc2ccc(C)cc2CC(=O)O)c(Cl)c1 | 26% | 0.3 |  |
| COc1ccc(CC(=O)O)c(Oc2ccc(C)cc2Cl)c1 |  |  | Reduction [6]: 14 |
| CCCCCc1ccc(Oc2ccc(C)cc2CC(=O)O)c(Cl)c1 | 23 | 0.3 |  |
| Cc1ccc(Oc2c(C)cc(Cl)cc2C)c(CC(=O)O)c1 | 14 | 0.3 |  |
| O=C(O)/C=C/c1ccccc1Oc1ccc(Cl)cc1Cl |  |  | Reduction [1]: 8 |
| CCc1ccc(Oc2ccccc2CC(=O)O)c(Cl)c1 | 32 | 0.7 |  |
| Cc1ccc(Oc2c(C)cc(Cl)cc2Cl)c(CC(=O)O)c1 | 23 | 0.3 |  |
| Cc1ccc(Oc2ccc(-c3ccccc3)cc2Cl)c(CC(=O)O)c1 | 23 | 0.2 |  |
| COc1cc(Oc2ccc(C)cc2Cl)c(CC(=O)O)cc1C |  |  | Reduction [19]: 12 |
| Nc1ccc(Oc2ccccc2CC(=O)O)c(Cl)c1 |  |  | Reduction [20]: 5 |
| Cc1ccc(Oc2ccc(Cl)cc2)c(CC(=O)O)c1 | 9 | 0.7 |  |
